In brackets after ≈: the same amount, converted by molar mass. Activity calls are given as the source filed them. The calls are words filed in the database; no cut-off is given here.
Tests used:
[1] = organism: Bos taurus; test: Inhibition of neutral red binding to calf thymus DNA up to 1.4 x 10^-5mol/L by UV-Visible absorption spectroscopy
[2] = test system: Candida albicans; test: Antifungal activity against Candida albicans ATCC 76615 after 24 hrs by two-fold serial dilution assay; type: functional; settings: Candida albicans, ATCC 76615, 24 h; read-out: MIC
Summary of the method: (§1)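 Twofold serial broth dilution following NCCLS guidance, with Chloromycin, Norfloxacin and Fluconazole as positive controls. MIC in μM is the lowest concentration giving complete inhibition of visible bacterial or fungal growth.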

[3] = test system: Shigella dysenteriae; test: Antibacterial activity against Shigella dysenteriae after 24 hrs by two-fold serial dilution assay; type: functional; settings: Shigella dysenteriae, 24 h; read-out: MIC
[4] = test system: Aspergillus flavus; test: Antifungal activity against Aspergillus flavus after 24 hrs by two-fold serial dilution assay; type: functional; settings: Aspergillus flavus, 24 h; read-out: MIC; summary of the method: as §1
[5] = test system: Escherichia coli; test: Induction of Escherichia coli pBR322 DNA cleavage assessed as conversion of covalently closed circular DNA to open circular form and linear form of DNA by agarose gel electrophoresis method
Summary of the method: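 Supercoiled pBR322 plasmid is incubated with compound at 25, 50 and 75 μM alongside a DNA-only control at 37 °C, pH 7.0. Products are resolved by gel electrophoresis, scoring conversion of Form I to Form II (nicked) and Form III (linear).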

[6] = test system: Staphylococcus aureus; test: Antibacterial activity against methicillin-resistant Staphylococcus aureus N315 after 15 serial passages by two-fold serial dilution assay; type: functional
Summary of the method: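 Resistance-development test in MRSA. Cultures were propagated with fresh medium and serially diluted test agent, and the MIC was redetermined every 24 h. Parallel cultures were exposed to 2-fold dilutions of Chloromycin and Norfloxacin as positive controls. MIC was the lowest concentration giving complete growth inhibition.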

[7] = test system: Pichia norvegensis; test: Antifungal activity against Candida mycoderma after 24 hrs by two-fold serial dilution assay; type: functional; settings: Pichia norvegensis, 24 h; read-out: MIC; summary of the method: as §1
[8] = test system: Salmonella typhi; test: Antibacterial activity against Bacillus typhi after 24 hrs by two-fold serial dilution assay; type: functional, Salmonella enterica subsp. enterica serovar Typhi; settings: Salmonella enterica, 24 h; read-out: MIC
[9] = Binding affinity to DNA (unknown origin) assessed as hyperchromic effect up to 1.4 x 10^-5mol/L by UV-Visible absorption spectroscopy
Summary of the method: (§2)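 Calf thymus DNA is held at a fixed concentration, quantified by A260 (ε260 = 6600 L mol⁻¹ cm⁻¹, per phosphate) and checked for A260/A280 > 1.8. It is titrated with increasing compound in Tris-HCl pH 7.4 at 290 K. UV-vis spectra are recorded, following absorbance at 260 nm. The binding constant K is derived from a linear fit (R, SD reported).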

[10] = test system: Escherichia coli; test: Antibacterial activity against Escherichia coli JM109 after 24 hrs by two-fold serial dilution assay; type: functional; settings: Escherichia coli, JM109, 24 h; read-out: MIC; summary of the method: as §1
[11] = organism: Bos taurus; test: Induction of calf thymus DNA intercalation assessed as protection of compound quenching from iodide ion by fluorescence assay (reference value: 104.52 L/mol)
[12] = test system: Bacillus subtilis; test: Antibacterial activity against Bacillus subtilis after 24 hrs by two-fold serial dilution assay; type: functional; settings: Bacillus subtilis, 24 h; read-out: MIC; summary of the method: as §1
[13] = test system: Micrococcus luteus; test: Antibacterial activity against Micrococcus luteus ATCC 4698 after 24 hrs by two-fold serial dilution assay; type: functional, NCTC 2665; settings: Micrococcus luteus, NCTC 2665, 24 h; read-out: MIC; summary of the method: as §1
[14] = test system: Pseudomonas aeruginosa; test: Antibacterial activity against Pseudomonas aeruginosa after 24 hrs by two-fold serial dilution assay; type: functional; settings: Pseudomonas aeruginosa, 24 h; read-out: MIC; summary of the method: as §1
[15] = test system: Staphylococcus aureus; test: Antibacterial activity against methicillin-resistant Staphylococcus aureus N315 after 24 hrs by two-fold serial dilution assay; type: functional; settings: Staphylococcus aureus, N315, 24 h; read-out: MIC
[16] = test system: Escherichia coli; test: Antibacterial activity against Escherichia coli DH52 after 24 hrs by two-fold serial dilution assay; type: functional; settings: Escherichia coli, DH52, 24 h; read-out: MIC; summary of the method: as §1
[17] = Binding affinity to DNA (unknown origin) by UV-Visible absorption spectroscopy; summary of the method: as §2
[18] = test system: Staphylococcus aureus; test: Antibacterial activity against Staphylococcus aureus ATCC 25923 after 24 hrs by two-fold serial dilution assay; type: functional; settings: Staphylococcus aureus, ATCC 25923, 24 h; read-out: MIC; summary of the method: as §1
[19] = test system: Cyberlindnera jadinii; test: Antifungal activity against Candida utilis after 24 hrs by two-fold serial dilution assay; type: functional; settings: Williopsis jadinii, 24 h; read-out: MIC; summary of the method: as §1
[20] = test system: Proteus vulgaris; test: Antibacterial activity against Bacillus proteus ATCC 13315 after 24 hrs by two-fold serial dilution assay; type: functional; settings: Proteus vulgaris, ATCC 13315, 24 h; read-out: MIC; summary of the method: as §1
[21] = test system: Saccharomyces cerevisiae; test: Antifungal activity against Saccharomyces cerevisiae after 24 hrs by two-fold serial dilution assay; type: functional; settings: Saccharomyces cerevisiae, 24 h; read-out: MIC; summary of the method: as §1

COc1cc(-c2nc3cc(F)ccc3[nH]2)c2c(c1O)CN1CCc3cc4c(cc3C1C2)OCO4 (stereo unspecified)
inhibition [1]: Active | MIC [2]: 58 µM (≈ 26.6 µg/mL) | MIC [3]: 17.4 µM (≈ 7.99 µg/mL) | MIC [4]: 58 µM (≈ 26.6 µg/mL) | Activity [5]: Dose-dependent effect | Activity [6]: Active | MIC [7]: 8.7 µM (≈ 4 µg/mL) | MIC [8]: 14.5 µM (≈ 6.66 µg/mL) | Activity [9]: Active | MIC [10]: 8.7 µM (≈ 4 µg/mL) | KSV [11]: 87.7 L/mol | MIC [12]: 4.4 µM (≈ 2.02 µg/mL) | MIC [13]: 46.4 µM (≈ 21.3 µg/mL) | MIC [14]: 11.6 µM (≈ 5.33 µg/mL) | MIC [15]: 17.4 µM (≈ 7.99 µg/mL) | MIC [16]: 23.2 µM (≈ 10.7 µg/mL) | K [17]: 2.87 ×10⁴ L/mol | MIC [18]: 58 µM (≈ 26.6 µg/mL) | MIC [19]: 14.5 µM (≈ 6.66 µg/mL) | MIC [20]: 69.6 µM (≈ 32 µg/mL) | MIC [21]: 8.7 µM (≈ 4 µg/mL)

From ChEMBL document CHEMBL4049410, “Novel benzimidazolyl tetrahydroprotoberberines: Design, synthesis, antimicrobial evaluation and multi-targeting exploration” (2017)
